# Measured values reported in ChEMBL document CHEMBL1149758, “N-[2-(5,5-dimethyl-1,3-dioxane-2-yl)ethyl]amino acids: their synthesis, anti-inflammatory evaluation and QSAR analysis” (Eur J Med Chem, 2008).
# Calls of active or inactive are those of the source. The rule behind the calls is not given here.
# Test system: Mus musculus
# Experiment: Antiinflammatory activity against xylene-induced ear edema in ICR mouse at 20 mg/kg, po
# Assay type: functional, organism-based
# Parameters: dose 20 mg/kg
# Outline: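 Mice dosed orally with compound suspended in CMC (2.0 mg/mL), vehicle group given CMC, aspirin in CMC as positive control; 30 min later 0.03 mL xylene applied to both surfaces of right ear, left ear untreated. After 2 h mice killed, 7 mm ear punches weighed; edema = right minus left section weight, expressed as % inhibition. n = 11; ANOVA, p < 0.05.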
row,SMILES,Activity
1,CC(C)C[C@H](NCCC1OCC(C)(C)CO1)C(=O)O,Active
2,CC1(C)COC(CCN[C@@H](CCCNC(=N)N)C(=O)O)OC1,Active
3,CC1(C)COC(CCN[C@@H](Cc2ccc(O)cc2)C(=O)O)OC1,Active
4,CC1(C)COC(CCNCC(=O)O)OC1,Active
5,CC1(C)COC(CCN[C@@H](CC(=O)O)C(=O)O)OC1,Active
6,C[C@H](NCCC1OCC(C)(C)CO1)C(=O)O,Active
7,CC1(C)COC(CCN[C@@H](Cc2c[nH]cn2)C(=O)O)OC1,Active
8,CC1(C)COC(CCN[C@@H](Cc2c[nH]c3ccccc23)C(=O)O)OC1,Active
9,CC1(C)COC(CCN[C@@H](CCCCN)C(=O)O)OC1,Active
10,CC1(C)COC(CCN[C@@H](CCC(N)=O)C(=O)O)OC1,Active
11,CC1(C)COC(CCN[C@@H](Cc2ccccc2)C(=O)O)OC1,Active
12,CC1(C)COC(CCN[C@@H](CO)C(=O)O)OC1,Active
13,CC1(C)COC(CCN[C@@H](CC(N)=O)C(=O)O)OC1,Active
14,CC[C@H](C)[C@H](NCCC1OCC(C)(C)CO1)C(=O)O,Active
15,CC(C)[C@H](NCCC1OCC(C)(C)CO1)C(=O)O,Active
16,CC1(C)COC(CCN[C@@H](CCC(=O)O)C(=O)O)OC1,Active
17,C[C@@H](O)[C@H](NCCC1OCC(C)(C)CO1)C(=O)O,Active
18,CSCC[C@H](NCCC1OCC(C)(C)CO1)C(=O)O,Active
19,CC1(C)COC(CCN2CCC[C@H]2C(=O)O)OC1,Active
